# Experiments:
# [1] = system: Nicotiana tabacum; experiment: Phytotoxicity against Nicotiana tabacum (tobacco) plant at 50 to 500 ug/mL; assay type: organism-based; settings: in vivo
# [2] = system: Tobacco mosaic virus; experiment: Antiviral activity against Tobacco mosaic virus (TMV) infected leaves assessed as viral inhibition at 50 ug/mL at 25 degC for 72 hr; assay type: functional
# In short: (§1)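 Systemic acquired resistance induction was assayed in a tobacco–TMV system. The antivirus inhibition ratio was calculated from the average number of viral lesions on inoculated leaves, relative to the corresponding control.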
# [3] = system: Thanatephorus cucumeris; experiment: Fungicide activity against Thanatephorus cucumeris assessed as growth inhibition at 50 ug/mL at 24 to 26 degC measured after 2 days; assay type: functional; settings: 48 h, read-out: GI
# [4] = system: Botryosphaeria berengeriana; experiment: Fungicide activity against Botryosphaeria berengeriana assessed as growth inhibition at 50 ug/mL at 24 to 26 degC measured after 2 days; assay type: functional; settings: 48 h, read-out: GI
# [5] = system: Phytophthora infestans; experiment: Fungicide activity against Phytophthora infestans assessed as growth inhibition at 50 ug/mL at 24 to 26 degC measured after 2 days; assay type: functional; settings: 48 h, read-out: GI
# [6] = system: Fusarium graminearum; experiment: Fungicide activity against Fusarium graminearum assessed as growth inhibition at 50 ug/mL at 24 to 26 degC measured after 2 days; assay type: functional; settings: 48 h, read-out: GI
# [7] = system: Fusarium oxysporum; experiment: Fungicide activity against Fusarium oxysporum assessed as growth inhibition at 50 ug/mL at 24 to 26 degC measured after 2 days; assay type: functional; settings: 48 h, read-out: GI
# [8] = system: Colletotrichum lagenaria; experiment: Fungicide activity against Colletotrichum lagenaria assessed as growth inhibition at 50 ug/mL at 24 to 26 degC measured after 2 days; assay type: functional; settings: 48 h, read-out: GI
# [9] = system: Cercospora beticola; experiment: Fungicide activity against Cercospora beticola assessed as growth inhibition at 50 ug/mL at 24 to 26 degC measured after 2 days; assay type: functional; settings: 48 h, read-out: GI
# [10] = system: Mycosphaerella arachidis; experiment: Fungicide activity against Mycosphaerella arachidis assessed as growth inhibition at 50 ug/mL at 24 to 26 degC measured after 2 days; assay type: functional; settings: 48 h, read-out: GI
# [11] = system: Botrytis cinerea; experiment: Fungicide activity against Botryotinia fuckeliana assessed as growth inhibition at 50 ug/mL at 24 to 26 degC measured after 2 days; assay type: functional; settings: 48 h, read-out: GI
# [12] = system: Alternaria solani; experiment: Fungicide activity against Alternaria solani assessed as growth inhibition at 50 ug/mL at 24 to 26 degC measured after 2 days; assay type: functional; settings: 48 h, read-out: GI
# [13] = system: Rhizoctonia solani; experiment: Fungicide activity against Rhizoctonia solani Kuhn assessed as growth inhibition at 50 ug/mL at 24 to 26 degC measured after 2 days; assay type: functional; settings: 48 h, read-out: GI
# [14] = system: Puccinia triticina; experiment: Fungicide activity against Puccinia triticina assessed as growth inhibition at 50 ug/mL at 24 to 26 degC measured after 2 days; assay type: functional; settings: 48 h, read-out: GI
# [15] = system: Tobacco mosaic virus; experiment: Antiviral activity against Tobacco mosaic virus (TMV) infected leaves assessed as viral inhibition at 100 ug/mL at 25 degC for 72 hr; assay type: functional; in short: as §1
# [16] = system: Tobacco mosaic virus; experiment: Antiviral activity against Tobacco mosaic virus (TMV) infected leaves assessed as viral inhibition at 500 ug/mL at 25 degC for 72 hr; assay type: functional; in short: as §1
Structure (SMILES),Activity [1],inhibition at 50 µg/mL [2] [%],inhibition of growth at 50 µg/mL [3] [%],inhibition of growth at 50 µg/mL [4] [%],inhibition of growth at 50 µg/mL [5] [%],inhibition of growth at 50 µg/mL [6] [%],inhibition of growth at 50 µg/mL [7] [%],inhibition of growth at 50 µg/mL [8] [%],inhibition of growth at 50 µg/mL [9] [%],inhibition of growth at 50 µg/mL [10] [%],inhibition of growth at 50 µg/mL [11] [%],inhibition of growth at 50 µg/mL [12] [%],inhibition of growth at 50 µg/mL [13] [%],inhibition of growth at 50 µg/mL [14] [%],inhibition at 100 µg/mL [15] [%],inhibition at 500 µg/mL [16] [%]
Cc1nnsc1C1=NNC2SC(CCl)=NN12 (configuration not stated),Toxic,29.2,38.4,33.3,11.4,33.3,25,4.3,21.4,34.8,65.2,23.8,–,–,–,–
Cc1nnsc1C1=NNC2SC(c3ccncc3)=NN12 (configuration not stated),Toxic,27,44.6,7.7,0,–,44.4,27.3,0,23.1,–,9.5,5.7,10,–,–
Cc1nnsc1C1=NNC2SC(c3ccc(OC(F)(F)F)cc3)=NN12 (configuration not stated),Toxic,10.2,30.4,17.9,4.8,–,44.4,18.2,0,15.4,–,9.5,11.1,70,–,–
CCCC1=NN2C(c3snnc3C)=NNC2S1 (configuration not stated),Toxic,0,77.8,40.5,75.8,75,93,50,33.3,62.1,84.9,34.4,–,–,–,–
Cc1nnsc1C1=NNC2SC(c3ccc([N+](=O)[O-])cc3)=NN12 (configuration not stated),Toxic,–,32.4,34.9,22.2,11.9,20.9,13.8,14.3,30.8,60,26.7,–,–,16.7,52.9
Cc1nnsc1C1=NNC2SC(/C=C/c3ccccc3)=NN12 (configuration not stated),Toxic,–,33.3,40.5,18.2,17.5,9.1,26.9,13.3,27.6,81.8,31.3,–,–,16.7,27.8
Cc1nnsc1C1=NNC2SC(c3c(Cl)cccc3Cl)=NN12 (configuration not stated),Toxic,12.5,42.3,37.2,20,14.3,13.9,20.7,28.6,23.1,64.4,23.7,–,–,–,–
Cc1nnsc1C1=NNC2SC(c3cccc(OC(F)(F)F)c3)=NN12 (configuration not stated),Toxic,–,35.2,25.6,17.8,4.8,18.6,13.8,35.7,23.1,68.9,23.7,–,–,30,37.5
Cc1nnsc1C1=NNC2SC(c3ccc(F)cc3)=NN12 (configuration not stated),Toxic,0,11.3,18.6,15.6,14.3,9.3,10.3,7.1,33.1,53.3,26.3,–,–,–,–
COc1ccc(C2=NN3C(c4snnc4C)=NNC3S2)cc1 (configuration not stated),Toxic,17.9,46.4,7.7,4.8,–,44.4,18.2,0,7.7,–,0,11.1,10,–,–
Cc1nnsc1C1=NNC2SC(c3ccccc3F)=NN12 (configuration not stated),Toxic,–,58.8,24.2,20,–,19.4,11.8,23.8,18.2,–,40,–,21.1,9.5,53.6
Cc1nnsc1C1=NNC2SC(c3ccco3)=NN12 (configuration not stated),Toxic,–,45.1,29,14.7,–,22.2,0,42.9,36.4,–,43.3,–,21,20,23.5
Cc1nnsc1C1=NNC2SC(c3cccc(F)c3)=NN12 (configuration not stated),Toxic,–,32.8,54.1,0,40.5,10,0,27.3,23.5,75,37.1,–,–,24.2,30.7
COc1ccccc1C1=NN2C(c3snnc3C)=NNC2S1 (configuration not stated),Toxic,40,32.8,24.4,11.1,18.2,17.2,27.3,30,25,50,30,–,–,–,–
Cc1nnsc1C1=NNC2SC(COc3ccc(Cl)cc3Cl)=NN12 (configuration not stated),Toxic,0,33.3,23.8,12.1,12.5,3,19.2,20,31,–,31.3,–,–,–,–
COc1cccc(C2=NN3C(c4snnc4C)=NNC3S2)c1 (configuration not stated),Toxic,0,60.8,45.2,17.3,–,19.4,0,14.3,18.2,–,23.3,–,31.6,–,–
Cc1nnsc1C1=NNC2SC(C(C)(C)C)=NN12 (configuration not stated),Toxic,7.89,56.7,17.7,14.7,–,13.9,5.88,23.8,36.4,–,16.7,–,26.3,–,–
Cc1nnsc1C1=NNC2SC(c3c(-c4ccccc4)noc3C)=NN12 (configuration not stated),Toxic,14.6,25.4,8.9,7.4,27.3,13.8,13.6,10,30,46.2,33.3,–,–,–,–

# Source: ChEMBL document CHEMBL3044632, “Synthesis, crystal structure, and biological activity of 4-methyl-1,2,3-thiadiazole-containing 1,2,4-triazolo[3,4-b][1,3,4]thiadiazoles” (J Agric Food Chem, 2010)
